# From ChEMBL document CHEMBL4118021, “Studies of TAK1-centered polypharmacology with novel covalent TAK1 inhibitors” (Bioorg Med Chem, 2017)
# Activity calls are given as the source filed them. The calls are words filed in the database; no cut-off is given here.
# How the values were obtained:
# [1] = target: Vascular endothelial growth factor receptor 2 (Homo sapiens) (UniProt P35968); assay: Inhibition of human VEGFR2 (787 to 1253 residues) expressed in mammalian expression system assessed as enzyme activity at 10 uM by KINOMEScan assay relative to control; design: scale not given: the % may be the effect or the level left
# How it was run: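 In vitro ATP-site competition binding assay across a panel of 456 kinases, with compound tested at 1 and 10 μM.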
# [2] = target: Ribonucleoside-diphosphate reductase large subunit (Homo sapiens) (UniProt P23921); assay: Binding affinity to RRM1 in human NCI-H358 cells at 1 uM by mass spectrometry based pull down assay; type: cell-based
# [3] = target: Proteasome activator complex subunit 1 (Homo sapiens) (UniProt Q06323); assay: Binding affinity to PSME1 in human NCI-H358 cells at 1 uM by mass spectrometry based pull down assay; type: cell-based
# Proteasome activator complex subunit 1 (Homo sapiens), sequence (Q06323 whole entry, one chain of several): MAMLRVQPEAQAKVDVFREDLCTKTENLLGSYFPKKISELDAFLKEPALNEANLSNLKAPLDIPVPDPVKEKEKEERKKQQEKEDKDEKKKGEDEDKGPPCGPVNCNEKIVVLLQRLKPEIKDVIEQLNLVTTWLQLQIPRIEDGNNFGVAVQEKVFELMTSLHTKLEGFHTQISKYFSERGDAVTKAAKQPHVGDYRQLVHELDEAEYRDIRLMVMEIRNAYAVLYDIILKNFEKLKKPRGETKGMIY
# [4] = target: Trifunctional enzyme subunit alpha, mitochondrial (Homo sapiens) (UniProt P40939); assay: Binding affinity to HADHA in human NCI-H358 cells at 1 uM by mass spectrometry based pull down assay; type: cell-based
# Trifunctional enzyme subunit alpha, mitochondrial (Homo sapiens), sequence (P40939 whole entry): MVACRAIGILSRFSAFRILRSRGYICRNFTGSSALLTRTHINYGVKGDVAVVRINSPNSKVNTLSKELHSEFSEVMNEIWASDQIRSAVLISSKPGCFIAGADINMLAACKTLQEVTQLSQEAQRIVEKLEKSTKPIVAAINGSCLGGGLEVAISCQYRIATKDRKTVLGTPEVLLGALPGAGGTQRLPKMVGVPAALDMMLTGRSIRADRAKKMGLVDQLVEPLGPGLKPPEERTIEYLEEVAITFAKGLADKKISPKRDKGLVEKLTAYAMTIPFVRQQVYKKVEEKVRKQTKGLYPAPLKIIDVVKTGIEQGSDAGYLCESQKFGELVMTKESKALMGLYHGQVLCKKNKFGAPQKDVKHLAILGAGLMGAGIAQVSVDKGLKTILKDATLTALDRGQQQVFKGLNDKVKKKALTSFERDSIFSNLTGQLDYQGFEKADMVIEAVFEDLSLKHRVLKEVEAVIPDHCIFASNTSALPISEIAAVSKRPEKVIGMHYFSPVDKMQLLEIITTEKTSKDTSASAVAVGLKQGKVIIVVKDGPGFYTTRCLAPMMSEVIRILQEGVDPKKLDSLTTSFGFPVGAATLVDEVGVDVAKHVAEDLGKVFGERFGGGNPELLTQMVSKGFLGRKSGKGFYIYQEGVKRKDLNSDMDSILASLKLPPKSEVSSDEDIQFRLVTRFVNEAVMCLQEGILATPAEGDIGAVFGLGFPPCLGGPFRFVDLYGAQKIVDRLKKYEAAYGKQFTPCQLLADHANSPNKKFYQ
# [5] = target: Protein disulfide-isomerase A4 (Homo sapiens) (UniProt P13667); assay: Binding affinity to PDIA4 in human NCI-H358 cells at 1 uM by mass spectrometry based pull down assay; type: cell-based
# Protein disulfide-isomerase A4 (Homo sapiens), sequence (P13667 whole entry): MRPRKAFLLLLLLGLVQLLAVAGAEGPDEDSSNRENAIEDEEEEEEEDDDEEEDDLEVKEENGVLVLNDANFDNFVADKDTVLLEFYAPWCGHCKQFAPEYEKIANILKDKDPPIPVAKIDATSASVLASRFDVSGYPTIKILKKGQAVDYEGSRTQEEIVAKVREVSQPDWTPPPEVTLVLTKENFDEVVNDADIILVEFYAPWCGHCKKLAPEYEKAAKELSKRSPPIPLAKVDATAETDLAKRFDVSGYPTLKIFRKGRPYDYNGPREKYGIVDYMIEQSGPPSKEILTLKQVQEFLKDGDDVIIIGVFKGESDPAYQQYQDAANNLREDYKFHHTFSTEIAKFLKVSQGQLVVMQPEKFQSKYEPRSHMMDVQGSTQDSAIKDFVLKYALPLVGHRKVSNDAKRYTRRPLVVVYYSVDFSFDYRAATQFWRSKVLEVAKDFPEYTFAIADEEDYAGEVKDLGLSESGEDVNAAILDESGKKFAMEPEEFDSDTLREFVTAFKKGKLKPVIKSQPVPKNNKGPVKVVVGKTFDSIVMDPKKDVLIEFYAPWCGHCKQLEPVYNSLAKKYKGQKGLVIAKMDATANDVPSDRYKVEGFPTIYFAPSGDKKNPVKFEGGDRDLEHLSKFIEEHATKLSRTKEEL
# [6] = target: Plakophilin-1 (Homo sapiens) (UniProt Q13835); assay: Binding affinity to PKP1 in human NCI-H23 cells at 1 uM by mass spectrometry based pull down assay; type: cell-based
# Plakophilin-1 (Homo sapiens), sequence (Q13835 whole entry): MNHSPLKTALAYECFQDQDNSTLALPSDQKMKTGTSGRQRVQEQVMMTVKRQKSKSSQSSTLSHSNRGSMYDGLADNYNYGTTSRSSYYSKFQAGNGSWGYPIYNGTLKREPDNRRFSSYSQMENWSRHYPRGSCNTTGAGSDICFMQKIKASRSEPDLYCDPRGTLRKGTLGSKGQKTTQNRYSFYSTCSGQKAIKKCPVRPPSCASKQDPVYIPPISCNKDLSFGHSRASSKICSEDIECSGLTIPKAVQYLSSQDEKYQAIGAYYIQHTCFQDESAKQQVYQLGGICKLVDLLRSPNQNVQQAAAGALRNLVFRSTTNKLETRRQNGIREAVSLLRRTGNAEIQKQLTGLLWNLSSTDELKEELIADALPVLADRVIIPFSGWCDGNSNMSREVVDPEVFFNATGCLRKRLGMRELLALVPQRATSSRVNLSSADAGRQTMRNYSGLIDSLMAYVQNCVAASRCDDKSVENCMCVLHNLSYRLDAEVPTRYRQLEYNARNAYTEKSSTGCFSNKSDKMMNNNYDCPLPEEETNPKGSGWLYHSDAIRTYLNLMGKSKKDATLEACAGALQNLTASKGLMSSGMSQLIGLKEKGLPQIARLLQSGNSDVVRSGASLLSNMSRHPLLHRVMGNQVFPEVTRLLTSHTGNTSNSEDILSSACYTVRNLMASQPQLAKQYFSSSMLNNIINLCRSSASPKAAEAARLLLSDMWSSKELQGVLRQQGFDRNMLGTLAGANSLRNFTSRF
# [7] = target: Proteasome subunit beta type-6 (Homo sapiens) (UniProt P28072); assay: Binding affinity to PSMB6 in human NCI-H358 cells at 1 uM by mass spectrometry based pull down assay; type: cell-based
# [8] = target: Transmembrane emp24 domain-containing protein 10 (Homo sapiens) (UniProt P49755); assay: Binding affinity to TMED10 in human NCI-H23 cells at 1 uM by mass spectrometry based pull down assay; type: cell-based
# [9] = target: Casein kinase II subunit beta (Homo sapiens) (UniProt P67870); assay: Binding affinity to CSNK2B in human NCI-H23 cells at 1 uM by mass spectrometry based pull down assay; type: cell-based
# [10] = target: T1, 80S Ribosome (Homo sapiens) (UniProt P08865+P42677+P62753+P15880+P23396+P61247+P62701+P22090+P46782+P62081+P62241+P46781+P46783+P62280+P25398+P62277+P62263+P62841+P62244+P62249+P08708+P62269+P39019+P60866+P63220+P62266+P62847+P62851+P62854+P62979+P62857+P62273+P62861+P39023+P36578+P46777+Q02878+P18124+P62424+P62917+P32969+P27635+P62906+P62913+P30050+P26373+P40429+P50914+P61313+P18621+Q07020+Q02543+P84098+P46778+P35268+P62829+P62750+P83731+P61254+P61353+P46776+P46779+P47914+P62888+P62899+P62910+P49207+P42766+P18077+Q9Y3U8+P83881+P61927+P61513+P63173+P62891+P62945+P05388+P05386); assay: Binding affinity to RPS5 in human NCI-H358 cells at 1 uM by mass spectrometry based pull down assay; type: cell-based
# [11] = target: E3 ubiquitin-protein ligase TRIM33 (Homo sapiens) (UniProt Q9UPN9); assay: Binding affinity to TRIM33 in human NCI-H23 cells at 1 uM by mass spectrometry based pull down assay; type: cell-based
# [12] = target: T1, 80S Ribosome (Homo sapiens); assay: Binding affinity to RPL35A in human NCI-H23 cells at 1 uM by mass spectrometry based pull down assay; type: cell-based
# [13] = target: Beclin-1 (Homo sapiens) (UniProt Q14457); assay: Binding affinity to BECN1 in human NCI-H358 cells at 1 uM by mass spectrometry based pull down assay; type: cell-based
# Beclin-1 (Homo sapiens), sequence (Q14457 whole entry): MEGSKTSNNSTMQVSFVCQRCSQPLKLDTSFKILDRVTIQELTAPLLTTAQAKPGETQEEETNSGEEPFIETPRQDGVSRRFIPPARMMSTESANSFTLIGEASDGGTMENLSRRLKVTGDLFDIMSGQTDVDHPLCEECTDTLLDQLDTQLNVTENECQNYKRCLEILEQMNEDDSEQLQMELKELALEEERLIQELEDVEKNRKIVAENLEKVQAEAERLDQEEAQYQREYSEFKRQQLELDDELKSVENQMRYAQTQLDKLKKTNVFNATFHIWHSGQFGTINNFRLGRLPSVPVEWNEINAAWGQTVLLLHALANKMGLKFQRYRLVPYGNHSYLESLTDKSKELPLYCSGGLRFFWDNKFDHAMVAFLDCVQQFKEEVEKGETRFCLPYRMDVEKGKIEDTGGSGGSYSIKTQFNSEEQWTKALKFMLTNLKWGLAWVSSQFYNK
# [14] = target: T2, Aurora kinase A (Homo sapiens) (UniProt O14965); assay: Binding affinity to AURKA in human NCI-H23 cells at 1 uM by mass spectrometry based pull down assay; type: cell-based
# T2 sequence (whole entry): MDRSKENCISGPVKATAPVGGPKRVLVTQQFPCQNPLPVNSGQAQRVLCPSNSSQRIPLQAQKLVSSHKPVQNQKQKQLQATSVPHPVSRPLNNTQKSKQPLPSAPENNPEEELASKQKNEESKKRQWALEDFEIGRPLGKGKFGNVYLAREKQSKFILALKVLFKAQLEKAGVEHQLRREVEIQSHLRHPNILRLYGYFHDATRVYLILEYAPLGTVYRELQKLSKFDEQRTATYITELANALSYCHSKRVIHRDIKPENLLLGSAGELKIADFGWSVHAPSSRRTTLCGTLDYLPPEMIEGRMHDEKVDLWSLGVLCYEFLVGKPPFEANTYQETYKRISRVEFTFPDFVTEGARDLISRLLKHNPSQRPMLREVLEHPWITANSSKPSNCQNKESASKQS
# [15] = target: Signal recognition particle receptor subunit beta (Homo sapiens) (UniProt Q9Y5M8); assay: Binding affinity to SRPRB in human NCI-H358 cells at 1 uM by mass spectrometry based pull down assay; type: cell-based
# Signal recognition particle receptor subunit beta (Homo sapiens), sequence (Q9Y5M8 whole entry): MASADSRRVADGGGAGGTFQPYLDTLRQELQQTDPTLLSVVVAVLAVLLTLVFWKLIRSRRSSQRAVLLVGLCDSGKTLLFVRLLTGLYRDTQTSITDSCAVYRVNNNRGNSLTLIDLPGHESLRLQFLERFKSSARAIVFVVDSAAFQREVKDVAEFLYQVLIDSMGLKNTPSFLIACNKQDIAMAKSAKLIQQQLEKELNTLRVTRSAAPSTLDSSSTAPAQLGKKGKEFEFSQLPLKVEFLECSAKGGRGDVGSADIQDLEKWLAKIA
# [16] = target: T3, Dual specificity mitogen-activated protein kinase kinase 4 (Homo sapiens) (UniProt P45985); assay: Binding affinity to MAP2K4 in human NCI-H358 cells at 1 uM by mass spectrometry based pull down assay; type: cell-based
# T3 sequence (whole entry): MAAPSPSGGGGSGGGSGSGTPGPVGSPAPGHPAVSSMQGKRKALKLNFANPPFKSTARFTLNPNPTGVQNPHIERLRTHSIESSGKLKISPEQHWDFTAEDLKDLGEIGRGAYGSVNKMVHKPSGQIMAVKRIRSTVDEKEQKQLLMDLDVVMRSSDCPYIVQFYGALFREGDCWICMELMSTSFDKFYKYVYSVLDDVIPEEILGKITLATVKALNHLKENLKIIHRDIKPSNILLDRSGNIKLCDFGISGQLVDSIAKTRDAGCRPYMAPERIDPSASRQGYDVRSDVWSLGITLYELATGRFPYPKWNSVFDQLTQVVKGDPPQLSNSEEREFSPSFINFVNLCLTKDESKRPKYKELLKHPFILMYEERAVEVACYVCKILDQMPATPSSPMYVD
# [17] = target: ATP synthase F(1) complex subunit gamma, mitochondrial (Homo sapiens) (UniProt P36542); assay: Binding affinity to ATP5C1 in human NCI-H358 cells at 1 uM by mass spectrometry based pull down assay; type: cell-based
# [18] = target: Glutamate--cysteine ligase regulatory subunit (Homo sapiens) (UniProt P48507); assay: Binding affinity to GCLM in human NCI-H23 cells at 1 uM by mass spectrometry based pull down assay; type: cell-based
# [19] = target: Receptor-type tyrosine-protein kinase FLT3 (Homo sapiens, UniProt P36888); assay: Inhibition of FLT3 (unknown origin)
# Receptor-type tyrosine-protein kinase FLT3, sequence (P36888 whole entry, the tested form may be a part): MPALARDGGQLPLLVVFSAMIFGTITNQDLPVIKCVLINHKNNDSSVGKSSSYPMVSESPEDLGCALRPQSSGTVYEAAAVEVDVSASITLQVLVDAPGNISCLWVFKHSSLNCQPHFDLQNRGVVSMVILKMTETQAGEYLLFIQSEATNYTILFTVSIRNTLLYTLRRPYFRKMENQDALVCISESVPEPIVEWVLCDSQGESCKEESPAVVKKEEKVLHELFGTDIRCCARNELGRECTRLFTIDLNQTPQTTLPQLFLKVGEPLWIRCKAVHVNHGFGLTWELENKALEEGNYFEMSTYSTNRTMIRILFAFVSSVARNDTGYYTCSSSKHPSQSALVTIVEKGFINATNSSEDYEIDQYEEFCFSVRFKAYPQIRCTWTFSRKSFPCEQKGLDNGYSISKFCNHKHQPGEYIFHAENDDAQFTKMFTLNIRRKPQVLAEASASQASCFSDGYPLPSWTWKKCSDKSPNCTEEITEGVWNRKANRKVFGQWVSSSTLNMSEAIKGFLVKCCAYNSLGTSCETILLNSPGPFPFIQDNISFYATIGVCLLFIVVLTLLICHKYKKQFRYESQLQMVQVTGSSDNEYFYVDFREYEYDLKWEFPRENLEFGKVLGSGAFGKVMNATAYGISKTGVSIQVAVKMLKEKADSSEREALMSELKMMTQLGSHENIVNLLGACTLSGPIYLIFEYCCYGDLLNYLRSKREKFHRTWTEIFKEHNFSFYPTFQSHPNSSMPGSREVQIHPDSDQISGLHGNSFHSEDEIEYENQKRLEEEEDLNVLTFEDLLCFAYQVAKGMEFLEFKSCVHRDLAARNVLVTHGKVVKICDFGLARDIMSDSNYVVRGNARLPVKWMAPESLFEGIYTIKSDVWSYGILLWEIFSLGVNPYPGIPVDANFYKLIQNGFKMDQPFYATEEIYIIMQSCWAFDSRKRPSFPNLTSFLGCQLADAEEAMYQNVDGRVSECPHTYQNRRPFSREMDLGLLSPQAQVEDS
# [20] = target: Ribosomal protein S6 kinase alpha-3 (Homo sapiens) (UniProt P51812); assay: Inhibition of RSK2 domain2 in human SKCO1 cells at 1 uM after 4 hrs using biotin labeled DLKPSNILYVDESGNPESIR probe by mass-spectrometric analysis relative to control; type: cell-based
# Ribosomal protein S6 kinase alpha-3 (Homo sapiens), sequence (P51812 whole entry, the tested form may be a part): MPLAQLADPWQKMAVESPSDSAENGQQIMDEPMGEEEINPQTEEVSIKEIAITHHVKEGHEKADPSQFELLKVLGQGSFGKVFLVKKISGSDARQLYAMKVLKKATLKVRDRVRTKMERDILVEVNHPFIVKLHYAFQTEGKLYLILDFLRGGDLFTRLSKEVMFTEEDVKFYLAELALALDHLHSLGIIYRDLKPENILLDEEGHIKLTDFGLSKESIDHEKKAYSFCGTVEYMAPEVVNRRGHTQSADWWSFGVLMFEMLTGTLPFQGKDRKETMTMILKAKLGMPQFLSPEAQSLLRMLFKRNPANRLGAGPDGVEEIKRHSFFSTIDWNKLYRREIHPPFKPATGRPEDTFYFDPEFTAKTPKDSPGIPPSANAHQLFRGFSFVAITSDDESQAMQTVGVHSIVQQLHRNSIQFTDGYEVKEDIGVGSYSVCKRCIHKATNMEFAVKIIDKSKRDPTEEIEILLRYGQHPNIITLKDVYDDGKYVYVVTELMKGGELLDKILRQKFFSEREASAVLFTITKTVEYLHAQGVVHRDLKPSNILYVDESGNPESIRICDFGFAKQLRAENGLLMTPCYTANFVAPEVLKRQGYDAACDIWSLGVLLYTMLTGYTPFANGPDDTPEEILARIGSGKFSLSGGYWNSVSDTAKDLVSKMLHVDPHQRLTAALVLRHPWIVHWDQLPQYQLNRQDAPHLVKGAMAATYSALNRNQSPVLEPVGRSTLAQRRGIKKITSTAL
smiles,measurement,setting,value
COc1cc(O)c2c(c1)/C=C/C[C@H](O)[C@H](O)C(=O)/C=C\C[C@H](C)OC2=O,Activity,[1],5.2%
C=CC(=O)Nc1ccccc1Nc1nc(Nc2ccc(N3CCN(CCOCCOCCOCCNC(=O)CCCC[C@@H]4SC[C@@H]5NC(=O)N[C@@H]54)CC3)cc2)ncc1Cl,Activity,[2],Active
same,Activity,[3],Active
same,Activity,[4],Active
same,Activity,[5],Active
same,Activity,[6],Active
same,Activity,[7],Active
same,Activity,[8],Active
same,Activity,[9],Active
same,Activity,[10],Active
same,Activity,[11],Active
same,Activity,[12],Active
same,Activity,[13],Active
same,Activity,[14],Active
same,Activity,[15],Active
same,Activity,[16],Active
same,Activity,[17],Active
same,Activity,[18],Active
C=CC(=O)Nc1ccccc1Oc1nc(Nc2cnn(CCOC)c2)ncc1Cl,IC50,[19],0.54 nM
same,inhibition,[20],-9.3%
